Shown are actives, neighbours in structure and some others; about 1.5% of the full set was active somewhere.
MEX-5 binding: MEX-5 zinc finger RNA-binding disruptors – biochemical, C. elegans, fluorescence polarization, MLPCN library, primary screen; Zinc finger protein mex-5 (Caenorhabditis elegans), Q9XUB2; MEX-5/FITC-TCR2 RNA binding; stronger effect = lower value; activity score (negative = inhibition of binding), % at 10 µM; 0.38% of 300,000 active; AID 1832, 2009;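 active = inhibition past about -25% in most replicates, and total fluorescence under double the plate's negative control median, limit read from the data; inconclusive = replicates evenly split on the limit, or fluorescence at least double controls; inactive = too little inhibition in most replicates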;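 note: 0% = DMSO and -100% = 5 µM competing unlabeled TCR2 RNA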
Target sequence (Q9XUB2 whole entry, looked up): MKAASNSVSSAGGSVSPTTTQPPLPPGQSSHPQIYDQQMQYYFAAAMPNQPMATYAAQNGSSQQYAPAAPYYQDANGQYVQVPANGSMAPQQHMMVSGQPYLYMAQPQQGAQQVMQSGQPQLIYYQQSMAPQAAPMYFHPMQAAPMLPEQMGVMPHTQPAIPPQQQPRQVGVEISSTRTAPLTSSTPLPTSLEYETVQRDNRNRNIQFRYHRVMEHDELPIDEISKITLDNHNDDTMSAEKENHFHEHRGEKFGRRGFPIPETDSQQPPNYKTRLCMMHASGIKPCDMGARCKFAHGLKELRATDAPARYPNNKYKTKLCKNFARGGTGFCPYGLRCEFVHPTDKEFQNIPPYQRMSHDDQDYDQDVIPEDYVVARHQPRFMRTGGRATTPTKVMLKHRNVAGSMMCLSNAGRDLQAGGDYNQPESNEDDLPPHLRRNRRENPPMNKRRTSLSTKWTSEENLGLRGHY
FID counter: compounds displacing fluorescent DNA intercalator, primary screen, artefact control for HCV NS3 helicase inhibitor project, biochemical, FID fluorescence | DNA fluorescent intercalator displacement | 0.17% of 290,000 active | inhibition, % at 7.9 µM; in the data active = inhibition above about 37%;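 note: 0% = vehicle and 100% = reference compound; higher means more ethidium bromide displaced from hairpin DNA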
HCV core dimer: inhibitors of HCV core protein dimerization, primary screen, biochemical, TR-FRET, high-throughput. TR-FRET GST/Flag-core106 dimerization, 1536-well. inhibition, % at 5 µM. 0.33% of 300,000 active. AID 1899, 2009;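 active = inhibition above the mean of all tested compounds plus 3 SD, set per screening campaign, cut at about 45% in these data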
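assay system = GST-tagged and Flag-tagged HCV core protein residues 1-106 | controls = unlabelled core106 and no-GST-core106 wells | incubation = compound-protein-antibody incubation 4 h at 22.5 °C | probe or stimulus = Eu donor and XL665 acceptor anti-tag antibodies | read-out = % inhibition based on acceptor/donor emission ratio | signal = TR-FRET 671 and 617 nm emission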
NRP1-CendR mod: modulators of CendR peptide binding to NRP-1, primary screen, biochemical, fluorescence polarization, uHTS. FAM-RPARPAR peptide binding to NRP-1. inhibition, % at 25 µM. 0.85% of 360,000 active. AID 602438, 2012;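 active = inhibition or corrected inhibition above about 18%, plus a signal ratio from 0.5 to 1.5, limit read from the data, passing the limit was not always enough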
* marks the source's active call; other numbers are inactive results; ? = inconclusive; . = no result shown; ! = a repeat was not active.

SMILES | MEX-5 binding | FID counter | HCV core dimer | NRP1-CendR mod
FC(F)(F)c1ccccc1Cc1c(-c2cccc(Cl)c2)nc2ccc(Cl)cn12 | . | . | . | -8
Cc1nc(C)c(N)c(=O)[nH]1 | 3 | 1 | 1 | 24*
O=C1c2ccccc2-c2onc3ccc(N4CCCC4)c1c23 | ? | 47* | . | 128
O=C(Cc1ccc(F)cc1)N1CCC(CC2CC(c3ccc(Cl)cc3)=NO2)(C(=O)NCC2CCCCC2)CC1 (stereo unspecified) | 1 | -36 | 18 | 25*
COc1ccc(C(=O)N=c2c(C#N)cc3c(=O)n4cccc(C)c4nc3n2Cc2ccco2)cc1 | -41* | -17 | . | .
CCn1c(Cc2ccccc2)nnc1SCC(=O)Nc1ccc2c(c1)OCO2 | 0 | -6 | 0 | -2
COc1ccc(/C=C(/CC(=O)Nc2ccccc2)c2nc3ccccc3s2)cc1 | 2 | -9 | 58* | 5
O=C1NC(=S)N/C1=C/c1cccn1-c1ccc([N+](=O)[O-])cc1 | -2 | 0 | 59* | 4
N#Cc1ccccc1NC(=O)C1SC(=Nc2ccccc2)C(C(=O)Nc2ccc(Cl)cc2)=C1N (stereo unspecified) | 0 | 1 | 11 | -7
CCC1=NN2C(=N)/C(=C/c3c(C)nn(-c4ccccc4)c3Cl)C(=O)N=C2S1 | 4 | -10 | -8 | -1
COc1ccc(CN2CCC(n3nccc3NC(=O)C3CC3)CC2)cc1O | -1 | -4 | 9 | 23*
COC(=O)c1cc(NC(=O)c2cccc(C(F)(F)F)c2)c(=O)oc1C | 1 | -5 | 1 | -8
CC(=O)Nc1ccc2c(O)cc(S(=O)(=O)O)cc2c1 | . | . | . | -26
O=C(Nc1nnc([C@@H]2C[C@H](O)[C@@H](CO)O2)s1)Nc1ccccc1Oc1ccccc1 | . | . | . | -9
CCOc1ccc(C2CC(c3ccc(CC)cc3)n3nc(N)nc3N2)cc1 (stereo unspecified) | -2 | -34 | 6 | 44*
COc1cc(C(=O)NC(c2ccccc2)c2ccccc2)cc(OC)c1C | -47* | -6 | 12 | 2
CNC[C@H](Cc1ccccc1)NC[C@@H](Cc1cccc2ccccc12)NCCc1ccc(C)cc1 | 46 | 37* | -13 | 4
CC1(C(=O)NS(=O)(=O)c2ccccc2Cl)CCN1C(=O)CC1CC1 (stereo unspecified) | . | . | . | 28*
CCc1ccc(CN(C)C(=O)C2=CC=CN3CCS(=O)(=O)N=C23)cc1 | . | . | . | -9
COc1ccc(-c2nc3c4ccccc4ccn3c2Cc2cccc(F)c2)cc1OC | . | . | . | -3
CC1CCC/C(=N\NC(=O)c2ccncc2)C1 (stereo unspecified) | -1 | -3 | -2 | 30*
CCCCCN(C(=O)CCC(=O)OCc1cccc(C)c1)c1c(N)n(CCCC)c(=O)[nH]c1=O | 2 | . | -4 | -8
CCC(=O)Nc1cc(C)c(NC(=O)CCc2ccccc2)cn1 | -26* | -7 | 3 | -22
CN(C)CCN(C(=O)c1ccc(S(=O)(=O)N2CCCC2)cc1)c1nc2ccc(Br)cc2s1 | -1 | 14 | -1 | 6
CCOC(OCC)c1nc(N)[nH]c(=O)c1CCCCc1ccccc1 | . | . | . | 6
SMILES | MEX-5 binding | FID counter | HCV core dimer | NRP1-CendR mod
C=C1C(=O)C23C(O)C1CCC2C12CCCC(C)(COC(C)=O)C1C(O)C3(O)OC2 (stereo unspecified) | . | . | . | -1
O=C1C2C3CCC(C3)C2C(=O)N1c1ccc(OS(=O)(=O)c2ccccc2)cc1 (stereo unspecified) | 1 | -15 | 5 | 2
CC(=O)c1cccc(S(=O)(=O)N2CCN(c3nc4cc(C)cc(C)c4cc3C#N)CC2)c1 | -2 | 0 | 70* | -24
CC(C)Oc1ccc(Cn2c(=O)sc3ccccc32)cc1 | -1 | -13 | 7 | -4
CC1(C)CC(=O)C2=C(C1)OC(N)=C(C#N)C2c1ccccc1[N+](=O)[O-] (stereo unspecified) | -80* | 0 | -1 | 36*
CC1=C(C(=O)N2CCOCC2)CC(CC(=O)NC2CCCC2)C(=O)N1CCCN1CCCC1=O (stereo unspecified) | . | . | . | -4
Cc1nc2ccccc2c(=O)n1/N=C/c1ccc(O)c(O)c1O | -52* | -2 | 0 | -58
CCCc1c(O)c2ccccc2[nH]c1=O | 0 | -3 | -6 | 26*
O=C1[C@@H](c2ccccc2)CC[C@@H]2C=CC[C@H]3CCN1[C@@H]32 | . | . | . | 10
Cc1onc(-c2c(F)cccc2Cl)c1C(=O)Nc1c(C)n(C)n(-c2ccccc2)c1=O | 0 | -5 | -1 | 5
CCOC(=O)c1c(CC(C)C)csc1NC=O | -1 | -6 | -1 | 30*
COc1ccc(-c2nc3c(c(=O)[nH]c(=O)n3Cc3ccccc3)n2CCO)cc1 | 2 | -26 | 5 | 12
COc1ccc(C2OC34CCCCC3C(C#N)(C#N)C2(C#N)C(=N)O4)cc1 (stereo unspecified) | -84* | -4 | 5 | 15
CN(C)c1ccc(/C=N/NC2=NS(=O)(=O)c3ccccc32)cc1 | -41* | -16 | -31 | -46
CCOc1ccc(C2C(C(=O)Nc3ccc(F)cc3)=C(C)Nc3nc(CCCO)nn32)cc1 (stereo unspecified) | 1 | -14 | 0 | -4
Cc1ccn2c(Cc3ccccc3)c(-c3ccc(F)cc3)nc2c1 | . | . | . | -4
CCOC(=O)C(NC(C)=O)C(=O)Nc1ccc(C(C)C)cc1 (stereo unspecified) | 2 | -6 | 5 | 26*
CCn1nc(C(=O)OCC(=O)NCCN2C(=O)CSC2=O)c2ccccc2c1=O | 1 | 2 | 12 | 38*
CCOC(=O)c1c(-c2ccco2)csc1NC(=O)COC(=O)c1cnccn1 | -1 | . | 67* | -19
CCCOc1ccc(Oc2ccc(S(=O)(=O)N3CCN(C)CC3)cn2)cc1 | 3 | . | -1 | 2
CCOC(=O)[C@H](O)[C@@H](O)c1cccc([C@H](O)[C@@H](O)C(=O)OCC)c1 | 0 | 0 | -7 | 24*
COCCNC(=O)C1(C)CCCN(C(=O)c2ccco2)C1 (stereo unspecified) | . | . | . | 5
CN(NC(=O)c1cccc(Cl)c1)c1nc(-c2ccccc2)nnc1C(F)(F)F | 0 | 3 | 7 | 4
CN(Cc1ncc[nH]1)C(=O)CC1C(=O)NCCN1Cc1c(F)cccc1Cl (stereo unspecified) | 0 | -4 | -3 | 23*
CCOC(=O)[C@H]1[C@H]2COc3ccc(OC)cc3[C@@H]2N2C(=O)c3ccc(C)cc3NC(=O)[C@@]12C | . | . | -5 | 24*
COCCNc1c2c(nc3c(-c4ccccc4)c(C)nn13)CCC2 | . | -13 | -2 | 28*
CCCS(=O)(=O)NC(=O)C1(C)CCN(C(=O)/C=C/c2ccccc2)C1 (stereo unspecified) | . | . | . | 3
Cc1ccc(S(=O)(=O)/N=C2\C=C(NS(=O)(=O)c3ccccc3)C(=O)c3ccccc32)cc1 | . | . | . | 65*
O=C(COc1ccc([N+](=O)[O-])cc1)NNC(=O)C1COc2ccccc2O1 (stereo unspecified) | . | . | . | 1
CCCc1c(-c2ccc(F)cc2F)ncn1Cc1cccc(-c2ccccc2)c1 | . | . | . | 8

Source: PubChem (several laboratories)
